Compound activity from PubChem BioAssay.
An excerpt weighted towards active compounds, which were near 3.7% of everything screened.
FGF22 binding: binders of recombinant human FGF22 by thermal shift | SYPRO orange fluorescence; percent of sucrose octasulfate shift, DMSO zero | activity (Tm shift, normalised), % at 9.99 µM | hit rate 1.5% among 340,000 | AID 651658;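 active = mean Tm shift, scaled 0 neutral to 100 positive control, at about 1.3% or above, every replicate too, limit read from the data; inconclusive = no clear call, values can overlap the other calls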
Target sequence (Q9HCT0 whole entry, looked up): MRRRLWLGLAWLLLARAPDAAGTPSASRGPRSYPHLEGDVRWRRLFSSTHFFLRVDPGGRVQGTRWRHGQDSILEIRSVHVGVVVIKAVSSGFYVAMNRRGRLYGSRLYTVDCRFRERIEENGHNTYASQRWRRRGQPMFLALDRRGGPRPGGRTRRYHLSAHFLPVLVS
DENV2 CPE rescue: protects cells from dengue virus 2 cytopathic effect; CPE inhibition, % at 9.99 µM; DENV2-infected cells, cytopathic effect rescue, plate reader; AID 651640; hit rate 1.7% among 350,000; in the data active = CPE inhibition above about 20%, passing the limit was not always enough; inconclusive = no clear call, values can overlap the other calls; tested in BHK-21 cells;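 note: 0% = median of neutral control wells and 100% = median of positive control wells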
E-sel inducer: induces E-selectin expression in human endothelial cells; P16581; HUVEC E-selectin immunofluorescence imaging; normalized: neutral wells 0, TNF-alpha wells 100; activation, % at 7.58 µM; hit rate 0.37% among 260,000; AID 686992;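 active = mean E-selectin-positive cell signal at least 10% of the positive control, reached in at least 60% of replicates, without over 20% cell loss; inconclusive = no rule given, readout overlaps actives, possibly toxicity-flagged; inactive = the rest, including those meeting only one limit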
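assay system = HUVEC, human umbilical vein endothelial cells | input = 3,000 HUVEC seeded per well | medium = EGM-2 growth medium on 0.1% gelatin-coated wells | dosing = one compound dose added by pin transfer | signal = immunofluorescence imaging | read-out basis = % PE-positive cells | control set = TNF-alpha, DMSO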
ERAP1 inh: ERAP1 (human) enzyme inhibition | hit rate 0.15% among 340,000 | inhibition, % at 10.7 µM | AID 652197 | recombinant ERAP1, Leu-AMC fluorescence, 60 min;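 active = mean replicate inhibition of at least 30%, or all replicates individually reaching that 30% level; inactive = mean below 30% and not every replicate reaching it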;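 note: 0% = neutral control wells and 100% = L-leucinethiol positive control wells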
CFTR F508del cor: CFTR F508del correction in bronchial cells; AID 720511; activity (quench increase), % at 7.58 µM; CFBE cells, YFP halide quenching; stimulated with forskolin plus potentiator P3; % fluorescence drop versus neutral controls; hit rate 0.36% among 350,000;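 active = mean added fluorescence quench of at least 8% versus neutral control, with both replicates also reaching 8%; inconclusive = only one of the mean or replicate conditions met; inactive = mean below 8% and not both replicates reaching 8%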;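 note: cells transiently co-express mutant CFTR-F508del with the halide-sensitive YFP; corrector assay measuring rescue of mutant channel to the surface after 24 h compound exposure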
Starred values were filed as active, the others as inactive; u = inconclusive; x = no result shown.

SMILES	FGF22 binding	DENV2 CPE rescue	E-sel inducer	ERAP1 inh	CFTR F508del cor
CO[C@H]1CN(C)C(=O)c2ccc(NC(C)=O)cc2OC[C@H](C)N(C(=O)C2CCCCC2)C[C@@H]1C	0	9	0	2	-1
O=C(C[C@H]1C=C[C@@H](NC(=O)Nc2ccc(F)cc2)[C@@H](CO)O1)NCCN1CCCC1	0	5	0	0	-2
COc1ccc(CN(C)C[C@H]2OCCCC[C@H](C)Oc3ccc(NS(=O)(=O)c4cn(C)cn4)cc3C(=O)N([C@H](C)CO)C[C@@H]2C)cc1	0	-6	0	-7	0
CCn1c(C)c2c([n+]1CC)CC(C)(C)CC2=O	0	x	x	109*	0
CCOC(=O)[C@]12CCCC=C1N(CCC1=CCCCC1)C(=O)[C@H](CC(=O)NCCc1ccccc1OC)C2	0	20	0	-2	1
CC(C)(C)c1ccc(N/N=C(\C#N)S(=O)(=O)C(C)(C)C)cc1	0	5	x	8	1
Fc1ccc(F)c(C2=NNC(=Nc3ccccc3F)SC2)c1	0	86*	x	-3	x
CN(CCOC(=O)c1ccc2c(c1)OCO2)C(C)(C)C	0	x	0	2	-1
C[C@@H]1CN([C@H](C)CO)C(=O)c2cc(NS(=O)(=O)c3cn(C)cn3)ccc2O[C@H]1CN(C)Cc1ccc(C(=O)O)cc1	-1	-2	x	-4	-2
O=C(CCS(=O)(=O)c1ccccc1)OCC(=O)N1CCN(S(=O)(=O)c2ccc(Cl)cc2)CC1	0	-5	0	-2	2
C[C@H]1CN([C@@H](C)CO)C(=O)Cc2cc(NC(=O)c3ccncc3)ccc2O[C@H]1CN(C)Cc1ccc(C(=O)Nc2ccccc2N)cc1	0	58*	u	-1	-2
CCCC[n+]1c(C)sc2cc(OC)ccc21	0	7	x	35*	-2
Cc1cc(F)ccc1S(=O)(=O)N1CCCCC1CCNC(=O)C(=O)NCc1ccccn1 (configuration not stated)	0	-1	75*	-2	-2
CCOc1ccc(C(=O)N2CCN(c3cnn(-c4ccccc4)c(=O)c3Cl)CC2)cc1	44*	1	x	-4	-1
CC(Sc1nc2ncc(Cl)cc2[nH]1)C(=O)c1c(N)n(C)c(=O)n(C)c1=O (configuration not stated)	0	-7	x	-5	-5
CN1C(=O)c2cc(NC(=O)C3CCCC3)ccc2OC[C@@H]2O[C@@H](CC(=O)NCc3ccccc3F)CC[C@@H]21	x	-1	0	4	-1
CC(C)NC(=O)N(C)C[C@H]1Oc2ncc(C#CC3(O)CCCC3)cc2C(=O)N([C@@H](C)CO)C[C@@H]1C	0	32*	0	-1	1
NC(=O)c1ncn([C@@H]2O[C@H](CNCc3cccn3-c3ccncc3)[C@@H](O)[C@H]2O)n1	43*	7	0	1	-4
COc1ccc2c3c([nH]c2c1)[C@@H](CO)N(Cc1ccccc1)CC31CN(C)C1	0	-6	0	71*	4
CCC/C(C#CCCN1C(=O)c2ccccc2C1=O)=C1/c2ccccc2C(=O)N1c1ccccc1	0	79*	0	0	1
O=C(Nc1ccnn1C1CCN(CC(O)CO)CC1)C1CCCC1 (configuration not stated)	0	71*	0	0	1
O=C(c1ccncc1)N1C[C@@H]2[C@H](c3ccccc31)[C@@H](CO)N2C(=O)Nc1ccc(F)cc1	-1	3	0	-3	0
CCN(C[C@H]1N[C@@H](CO)[C@@H]1c1ccccc1)C(=O)c1ccncc1	0	-6	0	-1	-1
COc1ccc(CC(=O)Nc2ccccc2Oc2ccccc2)cc1	43*	1	x	1	1
C[N+]1(CCOC(=O)C2(c3ccccc3)CCCC2)CCCCC1	0	x	3	67*	-1
SMILES	FGF22 binding	DENV2 CPE rescue	E-sel inducer	ERAP1 inh	CFTR F508del cor
COc1ccc(CN(C)C[C@H]2Oc3ccc(NC(=O)C4CC4)cc3CC(=O)N([C@@H](C)CO)C[C@H]2C)cc1	1	3	0	1	2
COc1ccc(S(=O)(=O)N(C)C[C@H]2Oc3c(NC(=O)Nc4ccccc4)cccc3C(=O)N([C@@H](C)CO)C[C@@H]2C)cc1	x	x	1	x	2
O=C(C1CC1)N1C[C@@H]2[C@H](c3ccccc31)[C@H](CO)N2C(=O)c1ccccc1	0	0	0	0	-3
C=CCNC(=O)[C@H]1[C@@H]2C(=O)O[C@@H](c3ccccc3)[C@@H](c3ccccc3)N2[C@@H](c2ccccc2OCCO)[C@]12C(=O)Nc1ccc(C#CC3(O)CCCCCC3)cc12	33*	-5	x	2	-2
COc1ccc(COCC23N=C4SCCCN4[C@H](c4ccccc4O2)[C@H]3COC(=O)c2ccccc2)cc1	0	-4	x	-2	0
COc1ccc([Si](C)(C)[C@H]2[C@H](CCO)O[C@@]3(C(=O)N(Cc4ccc(NC(C)=O)cc4)c4ccccc43)[C@@H]2C)cc1	0	-8	x	0	3
COc1ccc(S(=O)(=O)N[C@H]2CC[C@@H](CC(=O)NCCc3ccncc3)O[C@@H]2CO)cc1	1	11	-2	1	-1
O=C(NCC[C@H]1CC[C@H](NC(=O)c2cnccn2)[C@@H](CO)O1)Nc1ccc(F)cc1	0	22*	0	1	3
COc1cc(/C=C2\C(=N)N3N=C(S(C)(=O)=O)SC3=NC2=O)cc(OC)c1OCCOc1cccc(C)c1	2.0*	-2	x	8	4
CS(=O)(=O)N1[C@@H]2CNC[C@H]1C2c1ccc(-c2ccccc2)cc1 (some centres not stated)	0	80*	0	1	5
COc1ccc([C@H]2CC(=O)C=C(c3ccc(OC)cc3OC)C2)cc1	0	7	0	-2	11*
C/C=C/c1ccc([C@H]2[C@@H](C#N)N(C(=O)NC3CCCCC3)[C@H]2CO)cc1	-1	7	0	7	-2
CC(C)NC(=O)Nc1ccc2c(c1)C(=O)N([C@@H](C)CO)C[C@@H](C)[C@@H](CN(C)S(=O)(=O)c1cccs1)OCCCC[C@@H](C)O2	0	-2	x	0	2
CO[C@@H]1CN(C)C(=O)c2ccc(NS(=O)(=O)c3cccc(F)c3)cc2OC[C@H](C)N(Cc2cc(F)ccc2F)C[C@@H]1C	0	28*	0	-1	-7
CO[C@@H]1CN(C)C(=O)c2ccc(NC(=O)Nc3ccc(F)cc3)cc2OC[C@@H](C)N(C(=O)c2ccc(F)cc2)C[C@H]1C	0	-3	44*	3	2
C[C@H](CO)N1C[C@H](C)[C@H](CN(C)Cc2ccc3c(c2)OCO3)Oc2ccc(NC(=O)CCCCCC(=O)Nc3ccccc3N)cc2C1=O	0	-4	x	0	3
Nc1c(C(=O)c2ccco2)oc2ccccc12	0	-1	0	7	14*
